Test results: PubChem BioAssay
Calls of active or inactive are those of the source.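 The calls were made as follows, unless noted: active = fluorescence slope higher than the sample average by over 3 SD (cut at about -0.22 in these data, passing the limit was not always enough); inactive = the rest.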

Experiments:
[1] = inhibitors of TNFa-induced NFkB p65 translocation, primary screen, imaging, HUVEC, MLSMR starter and 10KST1 sets (AID 438;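 active = inhibition above 20% together with a positive visual image hit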;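 also: compound added about 3h40 before a 20 min TNFalpha stimulation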;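 as to inhibition: signal is the nuclear over cytoplasmic p65 intensity ratio per well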); details: HUVEC TNFa-induced p65 nuclear translocation; cell count: measured here: nuclei count (cytotoxicity indicator), at 2.08 µM; inhibition: at 2 µM, stronger effect = higher value, 0% TNFa-plus-vehicle, 100% no-TNFa wells
[2] = inhibitors of mutant huntingtin aggregation, primary screen, imaging, exon1htt(103Q)mCFP cells, high-content imaging (AID 483;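 active = visual image review flags a hit and inhibition of aggregation exceeds 20%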;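 also: compound exposure lasted 3 days before fixation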;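 as to nuclei count: percent of the per-plate median nuclei count of sample wells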); details: exon1htt(103Q)mCFP cell line, aggregate imaging, at 2 µM; inhibition of aggregation: stronger effect = higher value; nuclei count: measured here: cell count, toxicity
[3] = inhibitors of E-selectin induction by TNFa, primary screen, imaging, HUVEC, immunofluorescence, MLSMR starter and 10KST1 sets (AID 487;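 active = visually confirmed hit in the image check and inhibition above 20%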;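 as to inhibition: signal is fraction of cell area covered by stained E-selectin grains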;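 as to nuclei count: 100% = median nuclei count of all wells on the same plate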); details: HUVEC TNFalpha-induced E-selectin immunofluorescence imaging, at 2 µM; inhibition: stronger effect = higher value; nuclei count: measured here: cell number, toxicity
[4] = molecular target: Voltage-gated potassium channel subunit beta-2 (Rattus norvegicus) (UniProt P62483); experiment: KvBeta enzyme negative modulators, primary screen, biochemical, NADPH fluorescence (AID 622); details: recombinant KvBeta, 4-cyanobenzaldehyde reduction, at 10 µM, stronger effect = higher value;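 also: slope of raw intensity against log time taken from 70 to 1610 s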
Sequence of Voltage-gated potassium channel subunit beta-2 (Rattus norvegicus) (P62483 whole entry, looked up): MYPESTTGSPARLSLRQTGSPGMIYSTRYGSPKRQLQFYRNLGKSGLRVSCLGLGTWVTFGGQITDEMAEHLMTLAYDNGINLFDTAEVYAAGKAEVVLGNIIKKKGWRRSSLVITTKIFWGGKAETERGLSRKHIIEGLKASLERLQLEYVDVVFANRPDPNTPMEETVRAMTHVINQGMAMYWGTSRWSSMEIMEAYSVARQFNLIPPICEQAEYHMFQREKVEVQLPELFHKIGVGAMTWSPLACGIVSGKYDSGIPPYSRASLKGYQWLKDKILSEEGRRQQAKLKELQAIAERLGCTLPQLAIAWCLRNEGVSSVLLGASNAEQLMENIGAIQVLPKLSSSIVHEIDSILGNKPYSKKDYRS

[5] = molecular target: Voltage-gated potassium channel subunit beta-2 (Rattus norvegicus) (UniProt P62483); experiment: KvBeta positive modulators, primary screen, biochemical, NADPH fluorescence (AID 623;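 active = NADPH fluorescence slope more negative than the mean of all samples by about 3 SD, 99.7% confidence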;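 also: fluorescence intensity change per second fitted from 20 to 320 s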); details: Recombinant KvBeta, NADPH fluorescence decrease slope, 10 min; at 10 µM; stronger effect = lower value
[6] = molecular target: Muscarinic acetylcholine receptor M4 (Homo sapiens) (UniProt P08173); experiment: compounds altering M4/GIRK thallium flux, either direction, primary screen, M4 allosteric agonist project, cell-based, HEK293 M4/GIRK, BTC-AM (AID 625;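 active = fluorescence slope after compound addition differing from the mean of all tested samples at 99.7% confidence, mostly higher but some lower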;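 also: thallium influx through GIRK channels coupled to M4 in HEK293 cells with BTC-AM dye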); details: at 10 µM, actives lie on both sides
Sequence of Muscarinic acetylcholine receptor M4 (Homo sapiens) (P08173 whole entry, looked up): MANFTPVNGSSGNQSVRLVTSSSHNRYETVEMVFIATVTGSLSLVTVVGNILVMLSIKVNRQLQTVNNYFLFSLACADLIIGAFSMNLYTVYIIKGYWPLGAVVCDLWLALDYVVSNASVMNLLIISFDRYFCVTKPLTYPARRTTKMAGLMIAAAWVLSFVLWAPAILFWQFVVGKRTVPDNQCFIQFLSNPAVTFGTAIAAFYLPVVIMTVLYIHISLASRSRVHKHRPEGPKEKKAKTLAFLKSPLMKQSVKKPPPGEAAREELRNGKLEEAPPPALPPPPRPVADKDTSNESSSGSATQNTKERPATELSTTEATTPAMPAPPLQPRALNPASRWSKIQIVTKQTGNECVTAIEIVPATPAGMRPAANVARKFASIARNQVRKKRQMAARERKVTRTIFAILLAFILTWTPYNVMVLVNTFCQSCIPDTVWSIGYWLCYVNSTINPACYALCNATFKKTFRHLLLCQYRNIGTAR
Method in brief: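 Material: HEK293 cells with M4 receptor and GIRK channels; Times: cells overnight at 37 °C, BTC-AM loading 1 h, reads 2 min total; Technique: kinetic BTC-AM fluorescence sampled at 1 Hz, 10 s pre-addition baseline; Read-out basis: slope over 15–24 s of trace normalized to starting intensity; Controls: carbachol positive, DMSO negative.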

[7] = inhibitors of Sendai virus-induced IRF3 signaling, primary screen, TLR/RLR signaling modifier project, cell-based, Sendai virus stimulus, luciferase, 10K MLSCN set (AID 602276;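 active = inhibition at or above 50% at 10 µM; inactive = inhibition below 50%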;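 also: firefly luciferase from ISG56 promoter only with Renilla not read in this screen; 0% = Sendai virus plus DMSO and 100% = medium plus DMSO without virus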); details: HEK293 RL24 IRF3 luciferase reporter, at 10 µM, stronger effect = higher value
[8] = inhibitors of poly I:C-induced TLR3 signaling, primary screen, cell-based, poly I:C stimulus, luciferase, 10K MLSCN set (AID 602277;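 active = inhibition of the reporter signal at or above 50%; inactive = inhibition below 50%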); details: HEK293-TLR3 RL24 IRF3 luciferase reporter, at 10 µM, stronger effect = higher value

With `CCOC(=O)C(NC(=O)C1CCCN1C(=O)OCc1ccccc1)C(=O)OCC` (configuration not stated) the cell count [1] was 586, the inhibition [1] was 7.2% (inactive) and the inhibition of aggregation [2] was -1.6% (inactive). The nuclei count [2] was 105%, the inhibition [3] was -11% (inactive) and the nuclei count [3] was 97.9%. The fluorescence slope [4] was -0.567 (inactive), the NADPH fluorescence slope [5] was -1.7e-05 (inactive) and the fluorescence slope [6] was 0.00516 (inactive). The inhibition [7] was 20.4% (inactive) and the inhibition [8] was 32% (inactive).

With `O=C(C1CCN(S(=O)(=O)c2ccc(-n3cnnn3)cc2)CC1)N1CCN(c2ccccc2)CC1` the cell count [1] was 464, the inhibition [1] was 4.2% (inactive) and the inhibition of aggregation [2] was 3.7% (inactive). For the same compound, the nuclei count [2] was 76.8%, the inhibition [3] was -101% (inactive) and the nuclei count [3] was 120%. The fluorescence slope [4] was -0.569 (inactive), the NADPH fluorescence slope [5] was -4.3e-05 (inactive) and the fluorescence slope [6] was 0.00595 (inactive). For the same compound, the inhibition [7] was 18.7% (inactive) and the inhibition [8] was 18.2% (inactive).

For `COc1cc2c(cc1OC)C(c1cc(OC)c(OC)c(OC)c1)NCC2` (configuration not stated), the cell count [1] was 514, the inhibition [1] was 1.8% (inactive) and the inhibition of aggregation [2] was 10.4% (inactive). For the same compound, the nuclei count [2] was 104%, the inhibition [3] was -28.8% (inactive) and the nuclei count [3] was 102%. The fluorescence slope [4] was -0.546 (inactive), the NADPH fluorescence slope [5] was -2.1e-05 (inactive) and the fluorescence slope [6] was 0.00597 (inactive). For the same compound, the inhibition [7] was 15.4% (inactive) and the inhibition [8] was 20.5% (inactive).

With `CN1CCN(C(=O)c2ccccc2N(Cc2ccccc2)S(C)(=O)=O)CC1` the cell count [1] was 359, the inhibition [1] was 4% (inactive) and the inhibition of aggregation [2] was 2.7% (inactive). For the same compound, the nuclei count [2] was 111%, the inhibition [3] was -6% (inactive) and the nuclei count [3] was 110%. The fluorescence slope [4] was -0.596 (inactive), the NADPH fluorescence slope [5] was -6.8e-05 (inactive) and the fluorescence slope [6] was 0.00748 (inactive). The inhibition [7] was -0.336% (inactive) and the inhibition [8] was 4.8% (inactive).

For `COc1ccc(N2CCN(C(=O)CSc3nnc4n3C(C)(C)Cc3ccccc3-4)CC2)cc1`, the cell count [1] was 548, the inhibition [1] was 7.7% (inactive) and the inhibition of aggregation [2] was -9.9% (inactive). For the same compound, the nuclei count [2] was 104%, the inhibition [3] was -14.4% (inactive) and the nuclei count [3] was 104%. For the same compound, the fluorescence slope [4] was -0.572 (inactive), the NADPH fluorescence slope [5] was -3.1e-05 (inactive) and the fluorescence slope [6] was 0.00723 (inactive). The inhibition [7] was 4.92% (inactive) and the inhibition [8] was -6.84% (inactive).

In the case of `Cc1occc1C(=O)Nc1cccc2ccccc12`, the cell count [1] is reported as 670, the inhibition [1] is reported as 5.2% (inactive) and the inhibition of aggregation [2] is reported as 16.6% (inactive). The nuclei count [2] was 97.2%, the inhibition [3] was -185% (inactive) and the nuclei count [3] was 100%. The fluorescence slope [4] was -0.546 (inactive), the NADPH fluorescence slope [5] was 7.3e-06 (inactive) and the fluorescence slope [6] was 0.00507 (inactive). For the same compound, the inhibition [7] was -27.7% (inactive) and the inhibition [8] was -86.3% (inactive).

For `CCn1c(CCNC(=O)c2ccc(OC)c(OC)c2)nc2ccccc21`, the cell count [1] was 275, the inhibition [1] was -8.5% (inactive) and the inhibition of aggregation [2] was -14.6% (inactive). The nuclei count [2] was 95.7%, the inhibition [3] was 3.1% (inactive) and the nuclei count [3] was 88.5%. The fluorescence slope [4] was -0.468 (inactive), the NADPH fluorescence slope [5] was -3.6e-05 (inactive) and the fluorescence slope [6] was 0.00543 (inactive). For the same compound, the inhibition [7] was 15.9% (inactive) and the inhibition [8] was 6.06% (inactive).
